Results published in ChEMBL document CHEMBL5252510, “A Novel Potent Oral Series of VEGFR2 Inhibitors Abrogate Tumor Growth by Inhibiting Angiogenesis” (J Med Chem, 2016).
The source made the active and inactive calls. The rule behind the calls is not given here.

How the values were obtained:
[1] = molecular target: Vascular endothelial growth factor receptor 2 (Mus musculus, UniProt P35918); test: Inhibition of mouse recombinant GST-fused VEGFR2 kinase domain expressed in baculovirus expression system using poly-Glu-Tyr (4:1) as substrate measured after 10 mins in presence of gamma-[33P]-ATP by scintillation counting analysis
Vascular endothelial growth factor receptor 2, sequence (P35918 whole entry, the tested form may be a part): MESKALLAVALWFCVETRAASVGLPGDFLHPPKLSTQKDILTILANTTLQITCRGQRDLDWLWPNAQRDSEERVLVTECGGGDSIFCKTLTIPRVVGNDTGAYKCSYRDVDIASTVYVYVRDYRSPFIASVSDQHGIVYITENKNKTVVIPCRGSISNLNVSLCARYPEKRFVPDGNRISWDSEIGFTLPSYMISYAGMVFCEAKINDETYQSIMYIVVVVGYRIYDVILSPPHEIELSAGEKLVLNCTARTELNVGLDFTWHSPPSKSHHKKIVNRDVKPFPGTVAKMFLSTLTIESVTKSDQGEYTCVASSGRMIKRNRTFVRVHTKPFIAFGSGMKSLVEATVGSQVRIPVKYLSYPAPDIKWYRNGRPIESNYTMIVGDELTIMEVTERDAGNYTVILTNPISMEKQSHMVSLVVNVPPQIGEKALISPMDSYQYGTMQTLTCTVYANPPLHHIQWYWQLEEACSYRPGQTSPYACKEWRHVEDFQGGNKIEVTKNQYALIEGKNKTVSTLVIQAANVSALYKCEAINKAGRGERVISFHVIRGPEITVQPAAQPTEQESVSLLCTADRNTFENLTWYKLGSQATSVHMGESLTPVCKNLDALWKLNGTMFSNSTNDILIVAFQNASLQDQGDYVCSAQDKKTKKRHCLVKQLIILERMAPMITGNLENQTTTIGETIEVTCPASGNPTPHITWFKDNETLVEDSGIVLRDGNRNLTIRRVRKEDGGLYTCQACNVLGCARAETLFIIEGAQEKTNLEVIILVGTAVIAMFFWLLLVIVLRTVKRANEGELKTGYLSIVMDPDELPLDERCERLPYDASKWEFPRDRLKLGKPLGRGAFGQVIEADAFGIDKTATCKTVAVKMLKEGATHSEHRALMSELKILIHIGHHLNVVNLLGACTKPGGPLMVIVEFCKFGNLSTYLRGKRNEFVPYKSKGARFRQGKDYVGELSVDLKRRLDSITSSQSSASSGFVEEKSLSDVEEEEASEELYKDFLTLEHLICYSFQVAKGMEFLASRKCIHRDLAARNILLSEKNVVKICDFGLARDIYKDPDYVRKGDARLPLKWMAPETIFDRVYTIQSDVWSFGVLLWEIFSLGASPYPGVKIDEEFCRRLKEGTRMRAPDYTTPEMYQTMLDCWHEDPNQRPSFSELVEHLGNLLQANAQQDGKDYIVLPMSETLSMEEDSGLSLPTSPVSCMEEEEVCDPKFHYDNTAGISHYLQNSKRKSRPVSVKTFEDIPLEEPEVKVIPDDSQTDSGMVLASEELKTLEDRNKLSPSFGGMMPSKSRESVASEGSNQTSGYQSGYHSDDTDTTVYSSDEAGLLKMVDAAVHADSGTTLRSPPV
Method in brief: (§1)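 GST-fused kinase domains were expressed in baculovirus and purified on glutathione-Sepharose. 10 min at ambient temperature, stopped with EDTA. Filter binding and scintillation counting. IC50 by linear regression of percent inhibition.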

[2] = system: BaF3; test: Antiproliferative activity against mouse BaF3 cells assessed as cell growth inhibition measured after 72 hrs by Alamar Blue assay; details: BaF3, 72 h
[3] = system: BaF3; test: Antiproliferative activity against mouse BaF3 cells expressing KIT D816V mutant assessed as cell growth inhibition measured after 72 hrs by Alamar Blue assay; details: BaF3, 72 h
[4] = system: BaF3; test: Antiproliferative activity against mouse BaF3 cells expressing NPM-ALK assessed as cell growth inhibition measured after 72 hrs by Alamar Blue assay; details: BaF3, 72 h
[5] = system: Mus musculus; test: Anti-angiogenesis activity in FVB mouse model assessed as inhibition of VEGF-induced tissue weight at 0.3 mg/kg, po qd treated for 4 to 6 hrs prior to chamber implantation and continuing for 4 days measured after 24 hrs post last dose; assay type: functional, organism-based; details: time 5.0 day
Method in brief: (§2)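 Female FVB mice (18-20 g), porous chambers with VEGF (2 μg/mL) in 0.8 % w/v agar containing heparin 20 U/mL implanted s.c. in flank; compound p.o. once daily in 100 % PEG200 (5 mL/kg) from 4-6 h before implantation for 4 days; tissue removed 24 h after last dose, weighed, lysate assayed for TIE-2 by sandwich ELISA; n=6 per dose, mean ± SEM.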

[6] = molecular target: Angiopoietin-1 receptor (Homo sapiens) (UniProt Q02763); test: Inhibition of human recombinant GST-fused TIE2 expressed in baculovirus expression system using poly-Glu-Tyr (4:1) as substrate measured after 10 mins in presence of gamma-[33P]-ATP by scintillation counting analysis; method in brief: as §1
Angiopoietin-1 receptor (Homo sapiens), sequence (Q02763 whole entry, the tested form may be a part): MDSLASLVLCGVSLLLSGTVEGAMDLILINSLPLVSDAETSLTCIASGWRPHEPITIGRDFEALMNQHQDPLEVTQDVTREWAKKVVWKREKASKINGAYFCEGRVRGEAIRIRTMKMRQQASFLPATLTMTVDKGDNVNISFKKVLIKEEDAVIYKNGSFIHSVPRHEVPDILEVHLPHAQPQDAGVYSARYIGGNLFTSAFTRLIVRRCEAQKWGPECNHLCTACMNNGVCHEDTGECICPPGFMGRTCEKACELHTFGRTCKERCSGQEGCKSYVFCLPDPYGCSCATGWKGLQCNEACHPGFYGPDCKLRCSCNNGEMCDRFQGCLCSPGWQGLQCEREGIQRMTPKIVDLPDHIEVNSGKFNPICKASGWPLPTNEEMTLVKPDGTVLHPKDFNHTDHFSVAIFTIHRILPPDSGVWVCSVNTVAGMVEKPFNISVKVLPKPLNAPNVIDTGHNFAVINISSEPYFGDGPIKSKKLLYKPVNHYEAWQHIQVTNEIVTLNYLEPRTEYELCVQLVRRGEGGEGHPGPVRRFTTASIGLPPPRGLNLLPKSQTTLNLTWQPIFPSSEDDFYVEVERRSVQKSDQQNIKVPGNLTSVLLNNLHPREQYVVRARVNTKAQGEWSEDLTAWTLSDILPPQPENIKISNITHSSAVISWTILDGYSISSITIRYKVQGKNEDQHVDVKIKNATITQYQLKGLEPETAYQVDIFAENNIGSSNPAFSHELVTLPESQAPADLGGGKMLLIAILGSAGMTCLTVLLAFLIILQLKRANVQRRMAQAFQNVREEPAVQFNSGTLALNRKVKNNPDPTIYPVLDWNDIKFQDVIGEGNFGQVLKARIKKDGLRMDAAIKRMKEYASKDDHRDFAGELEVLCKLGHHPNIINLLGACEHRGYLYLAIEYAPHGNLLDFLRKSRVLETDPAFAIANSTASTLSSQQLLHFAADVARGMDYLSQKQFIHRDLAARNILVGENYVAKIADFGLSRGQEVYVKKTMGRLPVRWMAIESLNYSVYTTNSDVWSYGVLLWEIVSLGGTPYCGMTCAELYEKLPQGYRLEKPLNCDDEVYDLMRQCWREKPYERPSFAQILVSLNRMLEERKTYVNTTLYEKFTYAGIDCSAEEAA

[7] = Toxicity in C57BL/6jNpa mouse harbouring mouse B16-BL6 cells assessed as effect on spleen weight at 3 mg/kg, po qd administered started on day 7 post implantation measured after 21 days; assay type: organism-based; details: in vivo, 504 h, time 7-21 day
Method in brief: (§3)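 B16/BL6 melanoma cells (50000) injected intradermally into dorsal pinna of both ears of female mice (18–20 g). Randomized on day 7 into groups of 5-6 by primary tumor size, then dosed orally once daily for 14 days in PEG300 or PEG200. Sacrificed day 21; blood analysed directly for platelets, red and white cell counts, hematocrit. Body and spleen weight recorded versus healthy naive mouse.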

[8] = system: BaF3; test: Antiproliferative activity against mouse BaF3 cells expressing Tel-IGF-1R assessed as cell growth inhibition measured after 72 hrs by Alamar Blue assay; details: BaF3, 72 h
[9] = system: BaF3; test: Antiproliferative activity against mouse BaF3 cells expressing Tel-PDGFRbeta assessed as cell growth inhibition measured after 72 hrs by Alamar Blue assay; details: BaF3, 72 h
[10] = system: Mus musculus; test: Anti-angiogenesis activity in FVB mouse model assessed as inhibition of VEGF-induced tissue TIE-2 level at 0.3 mg/kg, po qd treated for 4 to 6 hrs prior to chamber implantation and continuing for 4 days measured after 24 hrs post last dose by ELISA analysis; assay type: functional, organism-based; details: time 5.0 day; method in brief: as §2
[11] = system: BaF3; test: Antiproliferative activity against mouse BaF3 cells expressing Trp-MET assessed as cell growth inhibition measured after 72 hrs by Alamar Blue assay; details: BaF3, 72 h
[12] = molecular target: Mast/stem cell growth factor receptor Kit (Homo sapiens, UniProt P10721, K642E); test: Inhibition of KIT K642E mutant (unknown origin) autophosphorylation expressed in human GIST882 cells by ELISA-based assay; assay type: cell-based
Mast/stem cell growth factor receptor Kit, sequence (P10721 26-976 K642E limits assumed): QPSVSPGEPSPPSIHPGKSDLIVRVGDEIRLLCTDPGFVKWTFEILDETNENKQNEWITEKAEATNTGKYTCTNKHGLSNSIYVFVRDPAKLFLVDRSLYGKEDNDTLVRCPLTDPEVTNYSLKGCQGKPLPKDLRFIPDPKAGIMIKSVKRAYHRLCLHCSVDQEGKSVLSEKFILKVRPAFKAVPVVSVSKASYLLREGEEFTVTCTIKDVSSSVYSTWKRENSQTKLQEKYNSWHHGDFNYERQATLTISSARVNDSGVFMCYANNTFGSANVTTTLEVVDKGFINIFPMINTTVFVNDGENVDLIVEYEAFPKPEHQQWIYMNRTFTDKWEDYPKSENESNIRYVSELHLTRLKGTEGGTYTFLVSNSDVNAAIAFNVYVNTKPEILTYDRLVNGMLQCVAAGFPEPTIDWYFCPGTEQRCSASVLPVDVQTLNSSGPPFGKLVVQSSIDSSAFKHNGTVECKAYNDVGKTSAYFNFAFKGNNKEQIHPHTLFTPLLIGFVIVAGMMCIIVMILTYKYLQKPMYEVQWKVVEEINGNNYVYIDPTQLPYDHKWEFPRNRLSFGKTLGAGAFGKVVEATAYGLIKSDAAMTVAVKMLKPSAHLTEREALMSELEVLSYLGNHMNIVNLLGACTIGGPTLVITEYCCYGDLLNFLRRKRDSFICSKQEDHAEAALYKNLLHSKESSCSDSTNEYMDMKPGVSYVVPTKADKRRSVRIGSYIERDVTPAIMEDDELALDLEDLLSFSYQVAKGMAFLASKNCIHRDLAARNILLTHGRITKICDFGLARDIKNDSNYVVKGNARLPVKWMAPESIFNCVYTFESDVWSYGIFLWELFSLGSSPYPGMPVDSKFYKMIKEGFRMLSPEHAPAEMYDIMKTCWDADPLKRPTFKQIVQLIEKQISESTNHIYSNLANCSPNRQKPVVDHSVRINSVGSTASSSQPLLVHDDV
Method in brief: (§4)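 Cells were stimulated with the respective ligand. Receptor tyrosine kinase autophosphorylation in the presence of compound was quantified by ELISA.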

[13] = system: BaF3; test: Antiproliferative activity against mouse BaF3 cells expressing Bcr-ABL assessed as cell growth inhibition measured after 72 hrs by Alamar Blue assay; details: BaF3, 72 h
[14] = system: Mus musculus; test: Protection against VEGF-induced vessel extravasation in FVB mouse at 3 mg/kg pre-administrated for 2 to 48 hrs followed by evans-blue administration for 30 mins and measured 30 mins after dog VEGF164 addition; assay type: functional, organism-based; details: time 3-49 hrs
Method in brief: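 Female FVB mice (18–20 g), 3–4 per group. Oral 3 mg/kg at 48, 24 or 8 h before sacrifice. Evans blue 0.5 % (200 µl) given i.v. in the tail vein. 30 min later, 2 µL dog VEGF164 (10 ng/µL) injected intradermally into the ear pinna. Dye extravasation quantified by a computer-assisted system.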

[15] = molecular target: Insulin receptor (Homo sapiens, UniProt P06213); test: Inhibition of INSR (unknown origin) autophosphorylation expressed in […] by ELISA-based assay; assay type: cell-based; method in brief: as §4
Insulin receptor, sequence (P06213 28-758 limits assumed): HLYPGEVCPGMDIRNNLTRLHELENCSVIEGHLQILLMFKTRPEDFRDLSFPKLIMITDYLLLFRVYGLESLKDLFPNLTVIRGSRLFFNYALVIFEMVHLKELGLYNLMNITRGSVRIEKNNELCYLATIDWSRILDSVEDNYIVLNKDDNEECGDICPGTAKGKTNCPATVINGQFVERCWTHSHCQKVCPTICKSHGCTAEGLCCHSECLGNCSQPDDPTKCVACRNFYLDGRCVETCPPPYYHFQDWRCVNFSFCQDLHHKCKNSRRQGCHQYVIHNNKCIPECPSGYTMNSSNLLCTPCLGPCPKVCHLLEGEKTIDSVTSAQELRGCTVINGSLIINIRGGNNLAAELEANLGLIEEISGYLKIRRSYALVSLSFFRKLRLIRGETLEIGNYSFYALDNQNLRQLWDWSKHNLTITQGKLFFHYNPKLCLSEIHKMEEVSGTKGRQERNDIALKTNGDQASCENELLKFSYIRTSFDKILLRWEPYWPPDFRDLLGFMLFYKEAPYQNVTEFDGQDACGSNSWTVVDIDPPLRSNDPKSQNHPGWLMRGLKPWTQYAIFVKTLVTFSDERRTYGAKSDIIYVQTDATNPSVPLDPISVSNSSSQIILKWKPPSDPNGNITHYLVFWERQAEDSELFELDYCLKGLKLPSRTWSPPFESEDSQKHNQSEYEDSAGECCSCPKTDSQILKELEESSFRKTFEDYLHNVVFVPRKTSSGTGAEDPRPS
Insulin receptor, sequence (P06213 763-1382 limits assumed): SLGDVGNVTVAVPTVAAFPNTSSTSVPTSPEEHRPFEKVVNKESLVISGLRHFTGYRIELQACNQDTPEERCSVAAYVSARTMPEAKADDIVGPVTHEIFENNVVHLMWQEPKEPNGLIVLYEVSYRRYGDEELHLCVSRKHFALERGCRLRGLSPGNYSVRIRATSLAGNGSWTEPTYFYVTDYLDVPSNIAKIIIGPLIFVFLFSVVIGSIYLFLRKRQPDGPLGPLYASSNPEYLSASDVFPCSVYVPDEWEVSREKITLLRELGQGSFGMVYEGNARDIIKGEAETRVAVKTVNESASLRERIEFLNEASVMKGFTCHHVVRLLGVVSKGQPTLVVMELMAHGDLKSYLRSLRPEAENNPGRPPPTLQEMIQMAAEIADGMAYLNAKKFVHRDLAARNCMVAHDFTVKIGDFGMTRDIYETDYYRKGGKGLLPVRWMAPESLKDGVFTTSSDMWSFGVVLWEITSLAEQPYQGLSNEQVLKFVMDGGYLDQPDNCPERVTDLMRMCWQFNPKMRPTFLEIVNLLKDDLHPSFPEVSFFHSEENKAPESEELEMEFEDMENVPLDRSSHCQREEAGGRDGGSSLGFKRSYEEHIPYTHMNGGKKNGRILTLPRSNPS

[16] = Toxicity in C57BL/6jNpa mouse harbouring mouse B16-BL6 cells assessed as effect on animal behavior at 3 mg/kg, po qd administered started on day 7 post implantation measured after 21 days; assay type: organism-based; details: in vivo, 504 h, time 7-21 day
Method in brief: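 Female C57BL/6JNpa mice received 50000 B16/BL6 cells intradermally in both ear pinnae. Randomized on day 7 into groups of 5–6, then dosed 3 mg/kg p.o. daily in PEG200/PEG300 for 14 days. Behavior and well-being were observed. On day 21, blood was analysed for platelet, red and white cell counts and hematocrit.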

[17] = system: B16-BL6; test: Antitumor activity against mouse B16-BL6 cells implanted in C57BL/6jNpa mouse assessed as primary tumor growth inhibition by measuring T/C ratio at 3 mg/kg, po qd administered started on day 7 post implantation measured after 21 days; assay type: functional; details: time 7-21 day
Method in brief: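 Female C57BL/6JNpa mice, 50000 B16/BL6 cells intradermally in both ear pinnae; primary tumor area (mm²) imaged days 7, 14, 21; randomized day 7 into groups of 5-6, oral dosing in PEG200 or PEG300 vehicle daily (or every 2 days) for 14 days; day 21 cervical lymph nodes weighed, metastasis lysates assayed for TIE-2 by ELISA; T/C ratios.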

[18] = Clearance in Sprague-Dawley rat at 3 mg/kg, iv measured upto 24 hrs by HPLC/UV analysis; assay type: ADME, organism-based; details: in vivo
Method in brief: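 Female Sprague Dawley rats, 8 weeks old, catheterized in the jugular vein and femoral artery, recovered 96 h. IV dose 3 mg/kg in ethanol/NMP/PEG400/5 % glucose (10/10/50/30). n=2. Plasma sampled at 5, 15, 30 min and 1, 2, 4, 6, 8, 24 h.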

[19] = Toxicity in C57BL/6jNpa mouse harbouring mouse B16-BL6 cells assessed as effect on red blood cell count at 3 mg/kg, po qd administered started on day 7 post implantation measured after 21 days; assay type: organism-based; details: in vivo, 504 h, time 7-21 day; method in brief: as §3
[20] = Toxicity in C57BL/6jNpa mouse harbouring mouse B16-BL6 cells assessed as effect on hematocrit levels at 3 mg/kg, po qd administered started on day 7 post implantation measured after 21 days; assay type: organism-based; details: in vivo, 504 h, time 7-21 day; method in brief: as §3
[21] = Tmax in Sprague-Dawley rat at 50 mg/kg, po measured upto 24 hrs by HPLC/UV analysis; assay type: ADME, organism-based; details: in vivo
Method in brief: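 Female Sprague Dawley rats, 8 weeks old, catheterized. Oral suspension in 0.5 % carboxymethyl cellulose at 50 mg/kg, n=3. Bioavailability taken against 3 mg/kg iv. Plasma sampled 5 min–24 h. Cmax and AUC(0–∞) dose-normalized.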

| IC50 [1] [µM] | IC50 [2] [µM] | IC50 [3] [µM] | IC50 [4] [µM] | inhibition [6] | IC50 [8] [µM] | IC50 [9] [µM] | IC50 [11] [µM] | IC50 [12] [µM] | IC50 [13] [µM] | clearance [18] [mL/min/kg] | Tmax [21] [h] | SMILES | Activity [5] | Activity [7] | Activity [10] | Activity [14] | Activity [16] | T/C [17] | Activity [19] | Activity [20] | also measured |
| --- | --- | --- | --- | --- | --- | --- | --- | --- | --- | --- | --- | --- | --- | --- | --- | --- | --- | --- | --- | --- | --- |
| 1.5 | > 10 | > 10 | > 10 | Active | 7.2 | 0.027 | > 10 | 0.03 | 7.5 | – | – | O=C(Nc1cccc(C(F)(F)F)c1)c1cccc2cc(Oc3cc(CO)ncn3)ccc12 [BFH-772] | Active | Non-Toxic | Active | Active | Non-Toxic | 0.26 | – | – | IC50 [15]: > 0.5 µM |
| 0.32 | > 10 | 8.51 | > 10 | – | 8.9 | 0.016 | > 10 | – | > 10 | 2.83 | 5 | Nc1nccc(Oc2ccc3c(C(=O)Nc4ccc(F)c(C(F)(F)F)c4)cccc3c2)n1 | Active | Non-Toxic | Active | Active | Non-Toxic | 0.1 | Non-Toxic | Non-Toxic | – |
| 0.165 | > 10 | > 10 | > 10 | Active | > 10 | 0.009 | > 10 | 0.03 | 4.75 | – | – | Nc1nccc(Oc2ccc3c(C(=O)Nc4cccc(C(F)(F)F)c4)cccc3c2)n1 | – | Non-Toxic | – | – | Non-Toxic | 0.46 | – | – | IC50 [15]: > 0.5 µM |
| 0.037 | > 10 | 8 | > 10 | – | > 10 | 0.004 | > 10 | – | 9.5 | 3 | 4 | Nc1cc(Oc2ccc3c(C(=O)Nc4cccc(C(F)(F)F)c4)cccc3c2)ncn1 | – | Non-Toxic | – | – | Non-Toxic | 0.22 | Non-Toxic | Non-Toxic | – |
| 0.125 | > 10 | 7.8 | > 10 | – | > 10 | 0.01 | > 10 | – | > 10 | 0.833 | 8 | Nc1cc(Oc2ccc3c(C(=O)Nc4ccc(F)c(C(F)(F)F)c4)cccc3c2)ncn1 | – | Non-Toxic | – | – | Non-Toxic | 0.34 | Non-Toxic | Non-Toxic | – |
